# Assays:
# [1] = Oral bioavailability in Sprague-Dawley rat at 5 mg/kg; type: ADME, organism-based; details: in vivo
# Procedure, shortened: (§1)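 Male SD rats given a single oral dose of 5 mg/kg. Plasma sampled to obtain Cmax, time to Cmax and elimination half-life after oral dosing. Oral bioavailability (F) determined.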
# in vivo = details: Sprague-Dawley, rat, po, 5 mg/kg
# [2] = Elimination half life in Sprague-Dawley rat at 5 mg/kg, po; type: ADME, organism-based; design: dose 5 mg/kg, route oral; details: in vivo, read-out: beta t1/2 (converted); procedure, shortened: as §1
# [3] = molecular target: T1, Sodium/glucose cotransporter 2 (Homo sapiens, UniProt P31639); assay: Inhibition of human SGLT2 expressed in CHO cells assessed as [14C]alpha-methyl-D-glucopyranoside uptake after 2 hrs by liquid scintillation counting; type: cell-based
# T1 sequence (P31639 whole entry): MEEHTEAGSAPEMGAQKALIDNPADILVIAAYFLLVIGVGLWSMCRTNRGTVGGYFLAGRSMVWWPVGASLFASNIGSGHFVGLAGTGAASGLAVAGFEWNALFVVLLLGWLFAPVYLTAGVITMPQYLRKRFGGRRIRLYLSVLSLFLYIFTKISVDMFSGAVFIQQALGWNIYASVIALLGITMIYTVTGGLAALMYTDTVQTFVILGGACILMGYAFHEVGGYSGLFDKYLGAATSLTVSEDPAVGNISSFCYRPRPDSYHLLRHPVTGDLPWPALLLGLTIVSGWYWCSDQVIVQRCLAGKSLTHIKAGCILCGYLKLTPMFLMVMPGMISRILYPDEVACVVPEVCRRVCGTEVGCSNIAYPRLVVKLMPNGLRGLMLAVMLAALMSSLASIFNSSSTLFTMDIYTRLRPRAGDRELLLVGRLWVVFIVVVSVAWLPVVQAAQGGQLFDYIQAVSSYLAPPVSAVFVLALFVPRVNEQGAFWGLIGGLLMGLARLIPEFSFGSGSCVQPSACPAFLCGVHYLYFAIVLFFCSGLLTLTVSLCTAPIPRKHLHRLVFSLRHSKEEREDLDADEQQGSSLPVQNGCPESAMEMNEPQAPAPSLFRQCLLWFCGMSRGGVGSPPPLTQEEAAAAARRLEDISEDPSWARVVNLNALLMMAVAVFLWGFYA
# Procedure, shortened: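 CHO cells stably transfected with hSGLT2 (pcDNA3.1(+), G418-selected), seeded at 5 × 10⁴ cells/well and used 1 day later. Cells pre-incubated 10 min at 37 °C in Na⁺-free choline chloride buffer pH 7.4. Then incubated 2 h at 37 °C in NaCl uptake buffer with 1 mM unlabeled AMG plus ¹⁴C-AMG, with inhibitor or DMSO. Washed with 10 mM AMG buffer; radioactivity counted by liquid scintillation.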
# [4] = Cmax in Sprague-Dawley rat at 5 mg/kg, po after 0.33 hrs; type: ADME, organism-based; design: dose 5 mg/kg, route oral; details: in vivo; procedure, shortened: as §1
# Rattus norvegicus [5] = assay: Increase of urinary volume in normal Sprague-Dawley rat assessed […] at 10 mg/kg, po subsequently dosed orally with 50% aqueous glucose solution measured up to 24 hrs (RVB = 3.9 +/- 0.23 ml/200 mg body weight)
# Rattus norvegicus [6] = assay: Increase of urinary volume in normal Sprague-Dawley rat at 10 mg/kg, po subsequently dosed orally with 50% aqueous glucose solution measured up to 24 hrs relative to control; type: functional, Urine
# Rattus norvegicus [7] = assay: Increase of urinary glucose excretion in normal Sprague-Dawley rat at 10 mg/kg, po subsequently dosed orally with 50% aqueous glucose solution measured up to 24 hrs relative to control; type: functional, Urine
# Rattus norvegicus [8] = assay: Increase of urinary glucose excretion in normal Sprague-Dawley rat assessed per 200 g of body weight at 10 mg/kg, po subsequently dosed orally with 50% aqueous glucose solution measured up to 24 hrs (RVB = […] mg/200 g of body weight); type: functional, Urine
bioavailability [1],half-life [2],IC50 [3],SMILES,also measured
88.4%,4 h,–,CCOc1ccc(Cc2cc([C@@H]3O[C@H](CO)[C@@H](O)[C@H](O)[C@H]3O)ccc2Cl)cc1 [DAPAGLIFLOZIN],Cmax at 0.67 h (in vivo): 2.5 µg/mL
–,–,0.351 µM,COc1cccc(-c2ccc(Cc3cc([C@@H]4O[C@H](CO)[C@@H](O)[C@H](O)[C@H]4O)ccc3Cl)nn2)c1,–
–,–,0.11 µM,CC(C)Oc1ccc(Cc2cc([C@@H]3O[C@H](CO)[C@@H](O)[C@H](O)[C@H]3O)ccc2Cl)nn1,–
26.1%,1.94 h,–,CSc1ccc(Cc2cc([C@@H]3O[C@H](CO)[C@@H](O)[C@H](O)[C@H]3O)ccc2Cl)nn1,Cmax [4]: 0.31 µg/mL; Activity (Rattus norvegicus [5]): 5.07 mL; fold change (FC) (Rattus norvegicus [6]): 1.3; fold change (FC) (Rattus norvegicus [7]): 180; Activity (Rattus norvegicus [8]): 344 mg
–,–,> 10 µM,Cc1nnc(Cc2cc([C@@H]3O[C@H](CO)[C@@H](O)[C@H](O)[C@H]3O)ccc2Cl)c2ccccc12,–

# Source: ChEMBL document CHEMBL1155478, “Novel C-aryl glucoside SGLT2 inhibitors as potential antidiabetic agents: Pyridazinylmethylphenyl glucoside congeners” (Bioorg Med Chem Lett, 2010)
